Experimental data: ChEMBL document CHEMBL3763045, “Design, Synthesis, and Pharmacological Evaluation of Novel N-Acylhydrazone Derivatives as Potent Histone Deacetylase 6/8 Dual Inhibitors” (J Med Chem, 2016)
Converted amounts (≈) assume the structure as drawn. The source made the active and inactive calls. The rule behind the calls is not given here.

Columns and labels:
[1] = Aqueous solubility of the compound in buffer at pH 7.4 after 24 hrs by spectrophotometric method; assay type: physicochemical
Method in brief: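 Water solubility in pH 7.4 buffer, measured spectrophotometrically by the method of Schneider and coworkers.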

[2] = biological target: T1, Protein deacetylase HDAC6 (Homo sapiens, UniProt Q9UBN7); assay: Inhibition of recombinant human HDAC6 by fluorimetry
T1 sequence (Q9UBN7 whole entry): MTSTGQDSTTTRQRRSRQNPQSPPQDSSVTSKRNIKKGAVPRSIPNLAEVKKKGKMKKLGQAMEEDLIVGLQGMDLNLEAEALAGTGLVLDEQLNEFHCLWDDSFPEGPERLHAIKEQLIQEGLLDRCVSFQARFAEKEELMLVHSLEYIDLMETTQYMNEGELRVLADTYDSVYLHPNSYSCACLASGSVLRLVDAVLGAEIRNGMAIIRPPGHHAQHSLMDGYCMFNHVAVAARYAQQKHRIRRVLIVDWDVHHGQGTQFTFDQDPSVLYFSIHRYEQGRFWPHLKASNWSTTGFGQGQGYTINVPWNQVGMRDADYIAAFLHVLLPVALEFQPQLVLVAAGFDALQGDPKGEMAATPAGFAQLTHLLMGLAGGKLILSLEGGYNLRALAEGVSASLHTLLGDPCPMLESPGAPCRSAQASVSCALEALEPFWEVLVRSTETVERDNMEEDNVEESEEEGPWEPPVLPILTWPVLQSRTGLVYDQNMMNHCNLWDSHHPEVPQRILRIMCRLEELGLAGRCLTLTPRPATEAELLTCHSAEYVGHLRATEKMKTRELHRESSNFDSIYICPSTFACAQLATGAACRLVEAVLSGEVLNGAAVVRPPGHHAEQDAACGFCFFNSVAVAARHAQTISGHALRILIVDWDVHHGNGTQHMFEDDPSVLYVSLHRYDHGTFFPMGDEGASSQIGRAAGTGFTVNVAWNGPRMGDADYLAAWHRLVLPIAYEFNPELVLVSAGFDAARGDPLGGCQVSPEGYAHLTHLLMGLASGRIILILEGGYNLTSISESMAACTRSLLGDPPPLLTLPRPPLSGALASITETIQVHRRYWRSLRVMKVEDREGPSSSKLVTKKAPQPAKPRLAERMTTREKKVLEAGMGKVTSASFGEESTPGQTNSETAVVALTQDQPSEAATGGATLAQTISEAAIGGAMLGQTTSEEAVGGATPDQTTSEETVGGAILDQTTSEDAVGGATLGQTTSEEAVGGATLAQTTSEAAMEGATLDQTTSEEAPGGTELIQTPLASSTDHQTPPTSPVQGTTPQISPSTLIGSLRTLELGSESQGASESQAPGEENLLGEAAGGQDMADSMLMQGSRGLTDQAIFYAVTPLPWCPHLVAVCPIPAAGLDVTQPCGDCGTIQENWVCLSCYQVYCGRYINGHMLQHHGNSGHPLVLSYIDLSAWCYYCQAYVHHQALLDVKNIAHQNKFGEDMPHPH

HepG2 [3] = assay: Antiproliferative activity against human HepG2 cells assessed as reduction in cell viability at 40 uM after 48 hrs by MTS assay; assay type: functional, cell-based
Histone deacetylase 1 = Histone deacetylase 1 (Homo sapiens, UniProt Q13547); assay: Inhibition of recombinant human HDAC1 by fluorimetry
Histone deacetylase 8 = biological target: T2, Histone deacetylase 8 (Homo sapiens, UniProt Q9BY41); assay: Inhibition of recombinant human HDAC8 by fluorimetry
T2 sequence (Q9BY41 whole entry): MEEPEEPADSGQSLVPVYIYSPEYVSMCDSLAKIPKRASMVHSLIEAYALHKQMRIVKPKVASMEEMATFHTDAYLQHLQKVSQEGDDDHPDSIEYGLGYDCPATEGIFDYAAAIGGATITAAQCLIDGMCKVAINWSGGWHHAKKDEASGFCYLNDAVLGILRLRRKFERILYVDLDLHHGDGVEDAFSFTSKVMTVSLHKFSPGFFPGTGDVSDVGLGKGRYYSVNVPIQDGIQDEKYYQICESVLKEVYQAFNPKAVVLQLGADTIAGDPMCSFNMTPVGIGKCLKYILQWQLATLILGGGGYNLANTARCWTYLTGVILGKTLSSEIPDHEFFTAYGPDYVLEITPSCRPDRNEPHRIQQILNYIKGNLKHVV

HepG2 [4] = assay: Antiproliferative activity against human HepG2 cells assessed as reduction in cell viability after 48 hrs by MTS assay; assay type: functional, cell-based; conditions: HepG2, 48 h
[5] = Chemical stability of compound in phosphate dibasic buffer assessed as compound degradation at pH 7.4 by HPLC-PDA analysis; assay type: physicochemical; conditions: read-out: Drug degradation
Method in brief: (§1)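 Compounds stirred in pH 7.4 or pH 2 buffer at 37 °C for 240 min; percentage of compound recovered followed over time (30 min and 4 h points). Triplicate runs, values averaged.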

[6] = Chemical stability of the compound in acidic buffer assessed as compound recovery at pH 2 after 30 mins by HPLC-PDA analysis; assay type: physicochemical; conditions: buffer, pH 2, 0.5 h; method in brief: as §1
HT-144 = assay: Antiproliferative activity against human HT144 cells assessed as reduction in cell viability at 40 uM after 48 hrs by MTS assay; assay type: functional, cell-based
MCF7 = assay: Antiproliferative activity against human MCF7 cells assessed as reduction in cell viability at 40 uM after 48 hrs by MTS assay; assay type: functional, cell-based
Method in brief: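 MCF-7 cells exposed at 40 µM for 48 h, viability by MTS; ANOVA with Tukey's post-test against control.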

[7] = Antiproliferative activity against human HT144 cells assessed as reduction in cell viability after 48 hrs by MTS assay; assay type: functional, cell-based; conditions: HT-144, 48 h
Histone deacetylase 2 = Histone deacetylase 2 (Homo sapiens, UniProt Q92769); assay: Inhibition of recombinant human HDAC2 by fluorimetry
[8] = Chemical stability of the compound in acidic buffer assessed as compound hydrolysis at pH 2 measured for 240 mins by HPLC-PDA analysis; assay type: physicochemical; conditions: pH 2, 4 h; method in brief: as §1
[9] = biological target: Histone deacetylase (Rattus norvegicus) (UniProt Q6P6W3+Q99P99+Q99P96+Q4QQW4+Q99P97+Q5RJZ2+B1WBY8); assay: Inhibition of HDAC in rat liver at 1 uM by fluorimetry
Method in brief: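 Rat liver HDAC preparation, non-selective enzyme assay, test compounds at 1 µM; % inhibition is the mean of two experiments.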

[10] = Lipophilicity, logD of the compound at pH 7.4 after 4 hrs; assay type: physicochemical; conditions: buffer
[11] = Ionization constant, pKa of the compound in buffer measured over 3 hrs by UV spectrometry; assay type: physicochemical
HepG2 [12] = assay: Effect on cell cycle distribution in human HepG2 cells assessed as accumulation at SubG1 phase at 5 to 10 uM after 24 to 48 hrs by propidium iodide staining-based flow cytometry; assay type: functional
Method in brief: (§2)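 Cell cycle of HepG2 cells by flow cytometry after 5 or 10 µM for 24 and 48 h, giving SubG1, G0/G1, S and G2/M fractions. ANOVA with Tukey's post-test against control.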

[13] = biological target: T3, Protein deacetylase HDAC6 (Homo sapiens) (UniProt Q9UBN7); assay: Inhibition of HDAC6 in human Calu1 cells assessed as induction of tubulin acetylation at 15 to 54 nM after 24 hrs by Western blotting analysis; assay type: cell-based; conditions: Calu-1
T3 sequence (whole entry): T1 sequence (Q9UBN7 whole entry)
Method in brief: (§3)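 Calu-1 and A549 cells treated 24 h, acetylated tubulin detected by western blot with GAPDH as loading control. DMSO vehicle control; one representative of three independent experiments.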

Calu-1 = assay: Inhibition of cell migration in human Calu1 cells at 15 and 30 nM after 48 hrs by scratch test; assay type: functional, cell-based
Method in brief: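 Calu-1 migration by scratch test after 48 h treatment. DMSO vehicle control; one representative of three independent experiments.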

HepG2 [14] = assay: Effect on cell cycle distribution in human HepG2 cells assessed as decrease in S phase at 5 to 10 uM after 24 to 48 hrs by propidium iodide staining-based flow cytometry; assay type: functional; method in brief: as §2
HepG2 [15] = assay: Effect on cell cycle distribution in human HepG2 cells assessed as decrease in G0/G1 phase at 5 to 10 uM after 24 to 48 hrs by propidium iodide staining-based flow cytometry; assay type: functional; method in brief: as §2
Histone deacetylase = assay: Inhibition of HDAC in rat liver by fluorimetry
Method in brief: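 Rat liver HDAC IC50 from a six-point enzyme assay, three-fold serial dilution starting at 3 µM or 1 µM depending on compound; mean of two experiments ± SD.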

HepG2 [16] = assay: Effect on cell cycle distribution in human HepG2 cells assessed as accumulation at G2/M phase at 5 uM after 24 and 48 hrs by propidium iodide staining-based flow cytometry; assay type: functional; method in brief: as §2
[17] = biological target: T3, Protein deacetylase HDAC6 (Homo sapiens); assay: Inhibition of HDAC6 in human A549 cells assessed as induction of tubulin acetylation at 15 to 54 nM after 24 hrs by Western blotting analysis; assay type: cell-based; method in brief: as §3

Sequence of Histone deacetylase 1 (Q13547 whole entry): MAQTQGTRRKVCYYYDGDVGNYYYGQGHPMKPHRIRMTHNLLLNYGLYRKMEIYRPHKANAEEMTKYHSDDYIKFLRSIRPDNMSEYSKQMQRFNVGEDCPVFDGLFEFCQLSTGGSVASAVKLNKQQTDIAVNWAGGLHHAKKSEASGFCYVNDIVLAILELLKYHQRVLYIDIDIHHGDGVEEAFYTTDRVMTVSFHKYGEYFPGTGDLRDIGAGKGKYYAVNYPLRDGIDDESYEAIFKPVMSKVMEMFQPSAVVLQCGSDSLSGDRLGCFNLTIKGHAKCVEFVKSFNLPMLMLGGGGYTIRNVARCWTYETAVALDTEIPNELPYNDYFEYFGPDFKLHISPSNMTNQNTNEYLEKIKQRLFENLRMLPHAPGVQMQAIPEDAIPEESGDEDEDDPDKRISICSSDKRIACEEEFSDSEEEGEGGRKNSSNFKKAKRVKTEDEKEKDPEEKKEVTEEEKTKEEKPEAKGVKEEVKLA
Sequence of Histone deacetylase 2 (Q92769 whole entry): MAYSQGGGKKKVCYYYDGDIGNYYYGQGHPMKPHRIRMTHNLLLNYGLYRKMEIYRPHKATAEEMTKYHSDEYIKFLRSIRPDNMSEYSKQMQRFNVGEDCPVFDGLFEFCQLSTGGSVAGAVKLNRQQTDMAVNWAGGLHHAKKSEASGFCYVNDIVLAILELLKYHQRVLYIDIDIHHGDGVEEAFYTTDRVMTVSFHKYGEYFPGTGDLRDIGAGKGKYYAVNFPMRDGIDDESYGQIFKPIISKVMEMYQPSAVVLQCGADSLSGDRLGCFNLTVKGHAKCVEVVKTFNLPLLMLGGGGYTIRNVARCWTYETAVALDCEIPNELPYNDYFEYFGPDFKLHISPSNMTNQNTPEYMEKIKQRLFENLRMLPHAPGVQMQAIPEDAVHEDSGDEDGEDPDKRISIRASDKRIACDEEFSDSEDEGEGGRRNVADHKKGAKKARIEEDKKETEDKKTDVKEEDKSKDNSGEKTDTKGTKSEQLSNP

SMILES | solubility at 24 h [1] [µM] | IC50 [2] [µM] | Activity (HepG2 [3]) | IC50 (Histone deacetylase 1) [µM] | IC50 (Histone deacetylase 8) [µM] | Activity (HT-144) | Activity (MCF7) | IC50 (Histone deacetylase 2) [µM] | inhibition [9] [%] | further results
C/C(=N\N(C)C(=O)c1ccc(N(C)C)cc1)c1ccc(C(=O)NO)cc1 | 122 (≈ 43.2 µg/mL) | 0.097 | Active | > 3 | 0.054 | Active | Active | > 3 | – | IC50 (HepG2 [4]): 30.3 µM; degraded [5]: > 15%; Stability [6]: Unstable; IC50 [7]: 51.6 µM; Stability [8]: Unstable
CN(C)c1ccc(C(=O)N/N=C/c2cccc(C(=O)O)c2)cc1 | > 70 | – | – | – | – | – | – | – | – | –
CN(C)c1ccc(C(=O)N/N=C/c2ccc(C(=O)O)cc2)cc1 | > 77 | – | – | – | – | – | – | – | -9.1 | –
CN(/N=C/c1cccc(C(=O)NO)c1)C(=O)c1ccc(N(C)C)cc1 | > 70 | 2.5 | Active | > 10 | 2 | Active | Active | > 10 | 33.4 | –
CN(C)c1ccc(C(=O)N/N=C/c2ccc(C(=O)NO)cc2)cc1 | 15 (≈ 4.9 µg/mL) | 0.015 | Active | > 3 | 0.23 | Active | Active | > 3 | 90.4 | logD at 4 h [10]: 0.68; pKa at 3 h [11]: 8.1; Activity (HepG2 [12]): Active; inhibition [13]: Active; inhibition (Calu-1): Active; IC50 (HepG2 [4]): 9.48 µM; Activity (HepG2 [14]): Active; degraded [5]: > 15%; Activity (HepG2 [15]): Active; IC50 (Histone deacetylase): 0.021 µM; IC50 [7]: 21.2 µM; Activity (HepG2 [16]): Active; inhibition [17]: Active; Stability [8]: Unstable
CN(C)c1ccc(C(=O)N/N=C/c2cccc(C(=O)NO)c2)cc1 | > 67 | 0.39 | Active | > 10 | 2.2 | Active | Active | > 10 | 66 | IC50 (Histone deacetylase): 1.2 µM
COC(=O)c1cccc(/C=N/NC(=O)c2ccc(N(C)C)cc2)c1 | 3.7 (≈ 1.2 µg/mL) | – | – | – | – | – | – | – | -4.6 | –
